The source of these data is ChEMBL document CHEMBL5137016, “Turning Nonselective Inhibitors of Type I Protein Arginine Methyltransferases into Potent and Selective Inhibitors of Protein Arginine Methyltransferase 4 through a Deconstruction-Reconstruction and Fragment-Growing Approach” (J Med Chem, 2022).

Active and inactive are the calls of the source. No cut-off for these calls is given here. Bounds are passed on as bounds.

Series [1] has as its target T1, Histone-arginine methyltransferase CARM1 (Homo sapiens, UniProt Q86X55).
T1 sequence (Q86X55 whole entry): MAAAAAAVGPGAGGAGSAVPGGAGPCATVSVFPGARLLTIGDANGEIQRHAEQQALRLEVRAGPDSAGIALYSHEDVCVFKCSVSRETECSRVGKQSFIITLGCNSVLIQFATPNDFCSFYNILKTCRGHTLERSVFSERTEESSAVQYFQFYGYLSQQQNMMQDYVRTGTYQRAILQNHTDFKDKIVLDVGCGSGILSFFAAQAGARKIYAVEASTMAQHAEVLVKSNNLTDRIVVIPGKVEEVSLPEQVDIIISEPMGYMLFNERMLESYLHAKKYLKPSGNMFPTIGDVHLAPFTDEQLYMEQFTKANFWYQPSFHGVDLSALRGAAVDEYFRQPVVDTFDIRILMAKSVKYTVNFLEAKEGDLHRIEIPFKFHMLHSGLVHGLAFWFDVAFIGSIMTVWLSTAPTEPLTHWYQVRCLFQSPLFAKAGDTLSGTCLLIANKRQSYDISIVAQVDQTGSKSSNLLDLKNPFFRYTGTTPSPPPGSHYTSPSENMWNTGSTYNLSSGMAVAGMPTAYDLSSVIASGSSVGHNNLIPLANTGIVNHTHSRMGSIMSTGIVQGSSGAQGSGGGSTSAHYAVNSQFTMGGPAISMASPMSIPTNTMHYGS
Kind of series: Inhibition of PRMT4 (unknown origin).

A short description of series [2]: Apparent permeability of the compound in phosphate buffer at pH 7.4 measured after 24 hrs by PAMPA assay. In kind it is ADME. The conditions noted are these: pH 7.4, 24 h.
In series [3] the target is T2, Histone-arginine methyltransferase CARM1 (Homo sapiens) (UniProt Q86X55).
T2 sequence (whole entry): T1 sequence (Q86X55 whole entry)
Kind of series: Binding affinity to full length recombinant PRMT4 (unknown origin) assessed as binding constant (Kon) by surface plasmon resonance analysis. The procedure, abridged:
(§1)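 Full-length recombinant PRMT4 was amine-coupled to a CM5 chip at 50 μg/mL in 10 mM acetate pH 4.5, to 4.6 kRU, with an empty reference cell. The running buffer was PBS pH 7.4 with 0.05% Tween-20 and 2% DMSO. Compounds ran as 12 serial dilutions from 640 to 10 nM at 25 °C and 30 μL/min, with 90 s association and 90 s dissociation. Data were solvent-corrected and double-referenced, and KD was taken as koff/kon.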
For orientation: Surface plasmon resonance follows binding to a sensor surface in real time, without labels.

Series [4] in a line: Cytotoxicity against human HEK293T cells assessed as cell viability at 10 to 100 uM measured after 72 hrs by MTT assay. In kind it is toxicity, cell-based, HEK-293T. To be noted: dose 10-100 µM, read-out: Activity. The procedure, abridged: (§2)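 HEK293T cells grown in DMEM with 10% FBS, penicillin/streptomycin and 2 mM glutamine at 37 °C, 5% CO2; seeded at 5 × 10^4 cells/mL, exposed 24 or 72 h to 10, 50 or 100 μM in 0.2% DMSO; MTT formazan dissolved in DMSO, read at 550 nm minus 620 nm; quadruplicate; percent of 0.2% DMSO control.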

Series [5] deals with HEK-293T. Kind of series: Cytotoxicity against human HEK293T cells assessed as cell viability at 10 to 100 uM incubated for 24 to 72 hrs by MTT assay. In kind it is toxicity, cell-based. The conditions noted are these: dose lower 10 µM, time lower 24 hrs, dose upper 100 µM, time upper 72 hrs. A digest of the protocol:
as §2
Background: Formazan colour is commonly taken as a measure of viable cells.

Series [6] concerns the target T2, Histone-arginine methyltransferase CARM1 (Homo sapiens). Kind of series: Binding affinity to full length recombinant PRMT4 (unknown origin) assessed as binding constant (Koff) by surface plasmon resonance analysis. The procedure, abridged:
as §1

The target is the same in series [7]. Kind of series: Binding affinity to full length recombinant PRMT4 (unknown origin) assessed as in vitro residence time by surface plasmon resonance analysis. The procedure, abridged: as §1
The test system of series [8] is MCF7. Briefly: Antiproliferative activity against human MCF7 cells assessed as reduction in cell viability at 10 uM incubated up to 8 days by cell titer-glo assay. The conditions noted are these: time <= 8.0 day. In kind it is functional, cell-based. The procedure, abridged: (§3)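 MCF7 seeded at 1000 cells/well in 96-well plates; proliferation read at days 0, 2, 4, 6 and 8 with medium changed at day 4; viability measured by CellTiter-Glo luminescence.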

Series [9] can be described thus: Toxicity in human HEK293T cells assessed as cell death at >10 uM measured after 24 hrs. The conditions noted are these: hek-293t.
The species entered for series [10] is Homo sapiens. Kind of series: Selectivity index, ratio of IC50 for inhibition of human full length recombinant GST-tagged PRMT6 (2 to 375 residues) using GST-GAR as substrate to IC50 for inhibition of human full length recombinant GST-tagged PRMT4 (2 to 608 residues) using histone H3 as substrate. The procedure, abridged: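 Radioisotope filter-binding assay: PRMT6 used 5 μM GST-GAR and PRMT4 used 5 μM histone H3, in pH 8.5 Tris buffer with 1% DMSO. Compound was preincubated 20 min at room temperature, then 1 μM 3H-SAM was added for 60 min at 30 °C, with scintillation read-out. […] Index = IC50(PRMT6)/IC50(PRMT4), rounded to integer.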

The subject of series [11] is MCF7. Briefly: Antiproliferative activity against human MCF7 cells assessed as reduction in cell viability at 50 uM incubated up to 8 days by cell titer-glo assay. The conditions noted are these: time <= 8.0 day. In kind it is functional, cell-based. The procedure, abridged:
as §3

One may read the IC50 as the point on the concentration scale where inhibition reaches its midpoint. A high value points to a need for much substance.

Compound `COc1ccc(CCNC(=O)[C@@H](N)CC[C@H](CNCc2ccccc2)C[C@H]2O[C@@H](n3cnc4c(N)ncnc43)[C@H](O)[C@@H]2O)cc1` showed an IC50 in series [1] of 1900 nM.

As to `COC(=O)c1cc(O)c2cc(NC(=O)NCCCCNC(=N)NCCC[C@H]3O[C@@H](n4cnc5c(N)ncnc54)[C@H](O)[C@@H]3O)ccc2c1`, the permeability entry in series [2] is “Impermeable”. Further, in [3], the K was 0.25 10^6/Ms. Further, the viability at 72 h, up to 100 µM in series [4] was determined as 80%. For the same compound, in series [5], the Activity entry was “Non-Toxic”.

Turning to `C[S+](CCC(N)C(=O)O)C[C@H]1O[C@@H](n2cnc3c(N)ncnc32)[C@H](O)[C@@H]1O` (single isomer, unassigned), the K in series [3] was 2.9 10^5/Ms; in series [6], 0.003 s⁻¹. Besides, in series [7], the TIME stood at 0.0926 h.

On to `COC(=O)c1cc(O)c2cc(NC(=O)NCCCCNC(=N)NCC[C@H]3O[C@@H](n4cnc5c(N)ncnc54)[C@H](O)[C@@H]3O)ccc2c1`, for which the permeability entry in series [2] is “Impermeable”. The K in series [3] is 2.7 10^6/Ms. In addition, the viability at 72 h, up to 100 µM in series [4] worked out at 80%. In addition, in series [5], the Activity entry is given as “Non-Toxic”.

On to `CNCCN1CCC(c2cc(CN(C)C(=O)c3cccc(Oc4ccccc4)c3)ccn2)CC1`, for which, in series [8], the outcome was Active. In series [9], the Activity result is recorded as “Toxic”.

Consider `COC(=O)c1cc(O)c2cc(NC(=O)NCCCCCCCNC(=N)NC[C@H]3O[C@@H](n4cnc5c(N)ncnc54)[C@H](O)[C@@H]3O)ccc2c1`, for which the K in [3] was 2.58 10^4/Ms.

On to `COC(=O)c1cc(O)c2cc(NC(=O)NCCCCCNC(=N)NC[C@H]3O[C@@H](n4cnc5c(N)ncnc54)[C@H](O)[C@@H]3O)ccc2c1`, for which the K in series [3] was 3.49 10^4/Ms. Moreover, the Selectivity Index in [10] was greater than 238.

As for `COC(=O)c1cc(O)c2cc(NC(=O)NCCCCNC(=N)NC/C=C/[C@H]3O[C@@H](n4cnc5c(N)ncnc54)[C@H](O)[C@@H]3O)ccc2c1`, the permeability result in [2] was “Impermeable”. Moreover, the viability at 72 h, up to 100 µM in series [4] worked out at 80%. Besides, the result in series [11] was Active. In addition, in series [5], the Activity entry is “Non-Toxic”.
